Data published in ChEMBL document CHEMBL1955718, “Discovery of new orally effective analgesic and anti-inflammatory hybrid furoxanyl N-acylhydrazone derivatives” (Bioorg Med Chem, 2012).

Experiments:
HT-29 [1] = assay: Inhibition of TNF-alpha-induced NFkappaB activation expressed in human HT-29 cells coexpressing hrGFP at 25 uM after 24 hrs by propidium iodide staining-based flow cytometric analysis relative to control; type: cell-based
Method in brief: (§1)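 HT-29 cells stably expressing NF-κB-driven hrGFP given compound (DMSO <0.5%) for 2 h at the maximum non-cytotoxic concentration, then TNF-α at 3 ng/mL final for 18–24 h. Cells trypsinised and stained with propidium iodide; 5000 events gated on FSC/SSC. The %GFP-positive among PI-excluding live cells is normalised to TNF-α/DMSO control, ± SD.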

[2] = Cytotoxicity against human HT-29 cells expressing NF-kappaB-hrGFP assessed as highest non-cytotoxic dose for 100% cell survival after 24 hrs by MTT assay; type: cell-based; conditions: read-out: Activity
Method in brief: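 HT-29 cells stably carrying pNF-κB-hrGFP, seeded at 0.5 × 10^6/mL in DMEM with 10% FBS, grown 24 h at 37 °C, 5% CO2. Compounds added in DMSO (<0.5% v/v final) at 12.5–400 µM for 24 h. Viability by MTT reduction (2 h), formazan dissolved in DMSO/glycine buffer, read at 560 nm.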

HT-29 [3] = assay: Inhibition of NF-kappaB activation expressed in human HT-29 cells assessed as inhibition of TNFalpha-stimulated IL8 release at 25 uM after 24 hrs by flow cytometric analysis relative to control; type: cell-based
Method in brief: (§2)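 Reporter HT-29-NF-κB-hrGFP cells pretreated 2 h with compound (DMSO <0.5%) at the highest concentration with 100% survival, then stimulated with TNF-α (3 ng/mL final) for 18–24 h at 37 °C. IL-8 in clarified supernatant measured by flow cytometric bead assay (500 events). Expressed as % of TNF-α/DMSO control ± SD; thalidomide as reference.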

[4] = Cytotoxicity against mouse […] cells after 48 hrs by MTT assay; type: cell-based
Method in brief: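 J774 macrophages in DMEM (4 mM L-glutamine, 10% heat-inactivated FBS) were seeded at 1 × 10^5 cells/well and grown for 48 h at 37 °C, 5% CO2. They were then exposed to compounds at 25–400 µM for 48 h. MTT (0.1 mg/mL final) was added for 3 h, formazan was dissolved in DMSO/glycine buffer pH 10.5, and absorbance was read at 560 nm to give an IC50.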

HT-29 [5] = assay: Pro-inflammatory activity in NFkappaB-GFP transfected human HT-29 cells at 25 to 400 uM after 24 hrs by propidium iodide staining-based flow cytometric analysis; type: ADME, cell-based; conditions: ht-29, 24 h
Method in brief: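 Reporter HT-29-NF-κB-hrGFP cells given compound alone, without TNF-α, for 18–24 h at 37 °C after the same 2 h pre-incubation. GFP-positive live (propidium iodide-excluding) cells counted by flow cytometry; IL-8 in supernatant measured by bead-based flow cytometry.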

Glycine max = assay: Inhibition of soybean lipoxygenase using arachidonic acid as substrate at 50 uM
Method in brief: (§3)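 Soybean 15-lipoxygenase kit assay, arachidonic acid substrate, H2O2 as lipoxygenating agent in 0.1 M Tris-HCl pH 7.4. Single-point screen at 50 µM. IC50 found by varying concentration over 10–100 µM. Quercetin at 4 µM as positive control; duplicate means; Student t-test.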

[6] = Inhibition of soybean lipoxygenase using arachidonic acid as substrate; design: species or system Glycine max; method in brief: as §3
HT-29 [7] = assay: Inhibition of TNFalpha-induced NF-kappaB activation expressed in human HT-29 cells coexpressing hrGFP at 100 uM after 24 hrs by propidium iodide staining-based flow cytometric analysis relative to control; type: cell-based; method in brief: as §1
[8] = Solubility of the compound in soybean lipoxygenase assay buffer at pH 7.4 at >50 uM; type: physicochemical
Mus musculus = assay: Analgesic activity in albino mouse assessed as inhibition of acetic acid-induced abdominal constriction at 100 umol/kg, po administered 1 hr before acetic acid challenge measured after 60 mins relative to control; type: functional; conditions: Abdomen
Method in brief: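 Albino mice of both sexes (18–23 g) were dosed orally as a suspension in 5% arabic gum in saline, with vehicle controls. After 1 h they received 0.6% acetic acid ip (0.1 mL/10 g). Constrictions were counted for 20 min starting 10 min after injection. Data are % inhibition vs vehicle, mean ± SEM, Student t-test.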

Rattus norvegicus = assay: Antiinflammatory activity in albino rat assessed as inhibition of carrageenan-induced paw edema at 100 umol/kg, po administered 1 hr before carrageenan challenge measured after 3 hrs by plethysmometric analysis relative to control; type: functional
Method in brief: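 Albino rats of both sexes (150–200 g) were dosed orally as a suspension in 1% Tween 80 in saline, with vehicle controls. After 1 h, 0.1 mL 1% carrageenan or saline was injected subplantar. Paw volume was read by glass plethysmometer at 3 h. Edema = carrageenan-paw minus saline-paw volume; % inhibition vs vehicle; Student t-test.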

[9] = molecular target: T1, Prostaglandin G/H synthase 1 (Ovis aries) (UniProt P05979); conditions: 0.1 uM
T1 sequence (whole entry): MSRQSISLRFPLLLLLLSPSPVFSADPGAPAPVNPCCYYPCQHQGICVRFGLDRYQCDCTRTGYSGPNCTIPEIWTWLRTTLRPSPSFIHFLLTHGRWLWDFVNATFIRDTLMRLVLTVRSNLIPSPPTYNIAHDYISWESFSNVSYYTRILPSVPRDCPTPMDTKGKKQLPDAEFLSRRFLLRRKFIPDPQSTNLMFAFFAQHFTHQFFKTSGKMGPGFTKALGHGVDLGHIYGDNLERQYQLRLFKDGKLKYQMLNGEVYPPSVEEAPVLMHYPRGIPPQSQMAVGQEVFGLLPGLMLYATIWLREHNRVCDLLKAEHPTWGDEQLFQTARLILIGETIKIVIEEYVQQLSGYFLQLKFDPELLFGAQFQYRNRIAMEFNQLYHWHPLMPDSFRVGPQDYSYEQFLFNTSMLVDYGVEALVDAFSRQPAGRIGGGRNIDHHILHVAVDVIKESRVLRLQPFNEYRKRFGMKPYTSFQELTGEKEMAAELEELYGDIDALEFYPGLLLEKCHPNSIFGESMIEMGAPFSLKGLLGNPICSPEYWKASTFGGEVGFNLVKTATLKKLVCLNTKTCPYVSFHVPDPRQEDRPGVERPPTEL

HT-29 [10] = assay: Inhibition of TNF-alpha-induced NFkappaB activation expressed in human HT-29 cells coexpressing hrGFP at 20 uM after 24 hrs by propidium iodide staining-based flow cytometric analysis relative to control; type: cell-based; method in brief: as §1
HT-29 [11] = assay: Inhibition of NF-kappaB activation expressed in human HT-29 cells assessed as inhibition of TNFalpha-stimulated IL8 release at 20 uM after 24 hrs by flow cytometric analysis relative to control; type: cell-based; method in brief: as §2
[12] = Induction of NO release in 0.1 M Tris-HCl and 0.1 mM DTPA at pH 7.4 measured for 20 mins in presence of cysteine; type: physicochemical; conditions: buffer, pH 7.4, 20 min
Method in brief: (§4)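 Electrochemical NO detection with an ISO-NOP sensor. Compounds in DMSO added to 0.1 M Tris-HCl, 0.1 mM DTPA at pH 7.4 or 8.3. Cysteine (300 or 100 µM) added and NO recorded for 20 min at 25 or 37 °C; compound:Cys ratio 1:1 at 25 °C, with 3:1 and 37 °C runs also made.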

HT-29 [13] = assay: Inhibition of TNFalpha-induced NF-kappaB activation expressed in human HT-29 cells coexpressing hrGFP at 400 uM after 24 hrs by propidium iodide staining-based flow cytometric analysis relative to control; type: cell-based; method in brief: as §1
HT-29 [14] = assay: Inhibition of NF-kappaB activation expressed in human HT-29 cells assessed as inhibition of TNFalpha-stimulated IL8 release at 400 uM after 24 hrs by flow cytometric analysis relative to control; type: cell-based; method in brief: as §2
[15] = Induction of NO release in 0.1 M Tris-HCl and 0.1 mM DTPA at pH 8.3 measured for 20 mins in presence of cysteine; type: physicochemical; conditions: buffer, pH 8.3, 20 min; method in brief: as §4
Salmonella typhimurium [16] = assay: Induction of mutagenesis in Salmonella Typhimurium TA98 assessed as number of revertants at 3.1 to 250 ug/plate in presence of mouse liver S9 fraction; type: toxicity, organism-based; conditions: salmonella enterica subsp. enterica serovar typhimurium
Method in brief: (§5)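 S. typhimurium TA98, plate incorporation on minimal glucose (Vogel-Bonner) agar. Compounds were in DMSO, dosed in triplicate with a top non-toxic dose of 250 or 350 µg/plate. Runs were without S9 (positive control 4-nitro-o-phenylenediamine, 20 µg/plate) or with 500 µL Aroclor-induced mouse liver S9 (positive control 2-aminofluorene, 10 µg/plate), plus a DMSO control. Revertants were counted manually; mutagenic means ≥2-fold spontaneous revertants at two consecutive doses.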

Salmonella typhimurium [17] = assay: Induction of mutagenesis in Salmonella Typhimurium TA98 assessed as number of revertants at 3.1 to 250 ug/plate in absence of mouse liver S9 fraction; type: toxicity, organism-based; conditions: salmonella enterica subsp. enterica serovar typhimurium; method in brief: as §5
HT-29 [18] = assay: Inhibition of NF-kappaB activation expressed in human HT-29 cells assessed as inhibition of TNFalpha-stimulated IL8 release at 100 uM after 24 hrs by flow cytometric analysis relative to control; type: cell-based; method in brief: as §2

SMILES	MNTC at 24 h [2] [µM]	IC50 [4] [µM]	Activity (HT-29 [5])	inhibition (Glycine max) [%]	IC50 [6] [µM]	NF-kappaB activity (% of TNF-alpha control) (HT-29 [7]) [%]	solubility [8]	inhibition in vivo at 100 µmol/kg (Mus musculus) [%]	inhibition in vivo at 100 µmol/kg (Rattus norvegicus) [%]	Activity [12] [nM/min]	other results
O=C(N/N=C/c1c(-c2ccccc2)no[n+]1[O-])c1cccnc1	25	195	Non-toxic	14	> 100	–	–	–	–	–	inhibition (HT-29 [1]): 114%; inhibition (HT-29 [3]): 138%
Cc1c(C(=O)N/N=C/c2ccccc2O)no[n+]1[O-]	100	246	Non-toxic	37	–	55	Insoluble	–	–	–	–
COc1ccc2c(c1)c(CC(=O)O)c(C)n2C(=O)c1ccc(Cl)cc1 [INDOMETHACIN]	–	–	–	–	–	–	–	44	61	–	inhibition [9]: 49.7%
O=S(=O)(c1ccccc1)c1no[n+]([O-])c1S(=O)(=O)c1ccccc1	20	–	Non-toxic	–	–	–	–	–	–	3700	inhibition (HT-29 [10]): 6%; inhibition (HT-29 [11]): 6%
Cc1c(C(=O)N/N=C/c2ccc(C(=O)O)cc2)no[n+]1[O-]	400	> 400	Non-toxic	74	35	–	–	0	16	1.04	NF-kappaB activity (GFP-positive cells), % of TNF-alpha control (HT-29 [13]): 125%; inhibition (HT-29 [14]): 53%; Activity [15]: 0.19 nM/min; Activity (Salmonella typhimurium [16]): Non-toxic; Activity (Salmonella typhimurium [17]): Non-toxic
Cc1c(/C=N/NC(=O)c2cccnc2)no[n+]1[O-] (mixture of isomers)	100	> 400	Non-toxic	22	–	112	Insoluble	–	–	–	inhibition (HT-29 [18]): 105%
